Reference: ChEMBL document CHEMBL1140177 (J Med Chem, 2008)
Converted amounts (≈) assume the structure as drawn.

How the values were obtained:
[1] = target: Human immunodeficiency virus type 1 reverse transcriptase (Human immunodeficiency virus 1, UniProt Q72547); test: Inhibition of wild type HIV1 RT polymerase by SPA
[2] = system: Human immunodeficiency virus 1; test: Antiviral activity against wild type HIV1 infected in human MT4 cells after 72 hrs in presence of 50% normal human serum; assay type: functional; settings: Human immunodeficiency virus 1, MT4, 72 h; read-out: CIC95
Method in brief: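 MT-4 human T-lymphoid cells in RPMI 1640 with 50% NHS. CIC95 is the concentration that inhibits viral spread by >95%. Values are either geometric means of two determinations or given with standard deviations for n > 3 or n > 50.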

[3] = system: Human immunodeficiency virus 1; test: Antiviral activity against HIV1 with reverse transcriptase K103N/P225H mutant in presence of 40% normal human serum; assay type: functional, organism-based
[4] = system: Human immunodeficiency virus 1; test: Antiviral activity against HIV1 with reverse transcriptase Y188L mutant in presence of 40% normal human serum; assay type: functional, organism-based
[5] = system: Human immunodeficiency virus 1; test: Antiviral activity against HIV1 with reverse transcriptase K103N mutant in presence of 40% normal human serum; assay type: functional, organism-based
[6] = system: Human immunodeficiency virus 1; test: Antiviral activity against HIV1 with reverse transcriptase Y181C mutant infected in human MT4 cells after 72 hrs in presence of 10% fetal bovine serum; assay type: functional; settings: Human immunodeficiency virus 1, MT4, 72 h; read-out: CIC95
Method in brief: (§1)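 Mutant HIV-1 spread was assayed in MT-4 human T-lymphoid cells kept in RPMI 1640 with 10% FBS. CIC95 is the concentration that inhibits viral spread by >95%. Values are geometric means of two determinations, or mean with standard deviation where n > 3. Cytotoxicity was checked up to an assay limit of 8.3 µM.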

[7] = AUC in rhesus monkey at 10 mg/kg, po; assay type: ADME, organism-based, Macaca mulatta; parameters: dose 10 mg/kg, route oral; settings: plasma
[8] = Volume of distribution in Beagle dog at 2 mg/kg, po and 0.25 mg/kg, iv; assay type: ADME, organism-based, Canis lupus familiaris; settings: in vivo
Method in brief: (§2)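 Two beagle dogs, averaged. Oral dose 2 mpk in Imwitor/Tween; intravenous dose 0.25 mpk in DMSO.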

[9] = system: Human immunodeficiency virus 1; test: Antiviral activity against HIV1 with reverse transcriptase K103N mutant infected in human MT4 cells after 72 hrs in presence of 10% fetal bovine serum; assay type: functional; settings: Human immunodeficiency virus 1, MT4, 72 h; read-out: CIC95; method in brief: as §1
[10] = target: Human immunodeficiency virus type 1 reverse transcriptase (Human immunodeficiency virus 1, UniProt Q72547, K103N); test: Inhibition of HIV1 RT polymerase K103N mutant by SPA
[11] = system: Human immunodeficiency virus 1; test: Antiviral activity against wild type HIV1 in presence of 40% normal human serum; assay type: functional, organism-based
Method in brief: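 Monogram Bioscience PhenoScreen cell-culture assay run with 40% NHS. […] Value is the geometric mean of n = 2.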

[12] = system: Human immunodeficiency virus 1; test: Antiviral activity against HIV1 with reverse transcriptase K101E/G190A mutant in presence of 40% normal human serum; assay type: functional, organism-based
[13] = Volume of distribution in Sprague-Dawley rat at 10 mg/kg, po and 2 mg/kg, iv; assay type: ADME, organism-based; settings: in vivo
[14] = Half life in Sprague-Dawley rat at 10 mg/kg, po and 2 mg/kg, iv; assay type: ADME, organism-based; settings: in vivo
[15] = Half life in rhesus monkey at 10 mg/kg, po and 1 mg/kg, iv; assay type: ADME, organism-based, Macaca mulatta; settings: in vivo
Method in brief: (§3)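 Two rhesus macaques, averaged. Oral dose 10 mpk in Imwitor/Tween; intravenous dose 1 mpk in DMSO.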

[16] = Volume of distribution in rhesus monkey at 10 mg/kg, po and 1 mg/kg, iv; assay type: ADME, organism-based, Macaca mulatta; settings: in vivo; method in brief: as §3
[17] = system: Human immunodeficiency virus 1; test: Antiviral activity against HIV1 with reverse transcriptase Y181C mutant in presence of 40% normal human serum; assay type: functional, organism-based
[18] = Solubility at pH 2; assay type: physicochemical; settings: buffer
[19] = AUC in Beagle dog at 2 mg/kg, po; assay type: ADME, organism-based, Canis lupus familiaris; parameters: dose 2 mg/kg, route oral; settings: plasma; method in brief: as §2
[20] = system: Human immunodeficiency virus 1; test: Antiviral activity against HIV1 with reverse transcriptase Y181C/G190A mutant in presence of 40% normal human serum; assay type: functional, organism-based
[21] = Oral bioavailability in Beagle dog at 2 mg/kg; assay type: ADME, organism-based, Canis lupus familiaris; settings: in vivo; method in brief: as §2
[22] = system: Human immunodeficiency virus 1; test: Antiviral activity against HIV1 with reverse transcriptase K103N/G190A mutant in presence of 40% normal human serum; assay type: functional, organism-based
[23] = target: Human immunodeficiency virus type 1 reverse transcriptase (Human immunodeficiency virus 1, UniProt Q72547, Y181C); test: Inhibition of HIV1 RT polymerase Y181C mutant by SPA
[24] = Oral bioavailability in Sprague-Dawley rat at 10 mg/kg; assay type: ADME, organism-based; settings: in vivo
[25] = Clearance in Beagle dog at 2 mg/kg, po and 0.25 mg/kg, iv; assay type: ADME, organism-based, Canis lupus familiaris; settings: in vivo; method in brief: as §2
[26] = system: Human immunodeficiency virus 1; test: Antiviral activity against HIV1 with reverse transcriptase G190S mutant in presence of 40% normal human serum; assay type: functional, organism-based
[27] = Half life in Beagle dog at 2 mg/kg, po and 0.25 mg/kg, iv; assay type: ADME, organism-based, Canis lupus familiaris; settings: in vivo; method in brief: as §2
[28] = Oral bioavailability in rhesus monkey at 10 mg/kg; assay type: ADME, organism-based, Macaca mulatta; settings: in vivo
[29] = system: Human immunodeficiency virus 1; test: Antiviral activity against wild type HIV1 infected in human MT4 cells after 72 hrs in presence of 10% fetal bovine serum; assay type: functional; settings: Human immunodeficiency virus 1, MT4, 72 h; read-out: CIC95
Method in brief: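 MT-4 human T-lymphoid cells in RPMI 1640 with 10% FBS. CIC95 is the concentration that inhibits viral spread by >95%. Values are either geometric means of two determinations or given with standard deviations for n > 3 or n > 50.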

[30] = system: Human immunodeficiency virus 1; test: Antiviral activity against HIV1 with reverse transcriptase K103N/V179E mutant in presence of 40% normal human serum; assay type: functional, organism-based
[31] = system: Human immunodeficiency virus 1; test: Antiviral activity against HIV1 with reverse transcriptase G190A mutant in presence of 40% normal human serum; assay type: functional, organism-based
[32] = system: Human immunodeficiency virus 1; test: Antiviral activity against HIV1 with reverse transcriptase K103N/Y181C mutant in presence of 40% normal human serum; assay type: functional, organism-based
[33] = system: Human immunodeficiency virus 1; test: Antiviral activity against HIV1 with reverse transcriptase L100I mutant in presence of 40% normal human serum; assay type: functional, organism-based
[34] = Clearance in Sprague-Dawley rat at 10 mg/kg, po and 2 mg/kg, iv; assay type: ADME, organism-based; settings: in vivo
[35] = Solubility at pH 7; assay type: physicochemical; settings: buffer
[36] = Clearance in rhesus monkey at 10 mg/kg, po and 1 mg/kg, iv; assay type: ADME, organism-based, Macaca mulatta; settings: in vivo; method in brief: as §3
[37] = AUC in Sprague-Dawley rat at 10 mg/kg, po; assay type: ADME, organism-based; parameters: dose 10 mg/kg, route oral; settings: plasma

In the case of N#Cc1cc(Cl)cc(Oc2cc(OCc3n[nH]c4ncccc34)ccc2Cl)c1, the IC50 [1] is reported as 0.4 nM, the IC95 [2] is reported as 34 nM and the IC50 [3] is reported as 4.8 nM. It also gave an IC50 [4] of 900 nM, an IC50 [5] of 2.5 nM and an IC95 [6] of 22 nM. The AUC [7] was 0.3 µM·h, the Vd [8] was 2.6 L/kg and the IC95 [9] was 14.6 nM. The IC50 [10] was 0.5 nM, the IC50 [11] was 1.5 nM and the IC50 [12] was 4.8 nM. For the same compound, the Vd [13] was 5.3 L/kg, the half-life [14] was 4.1 h and the half-life [15] was 8.2 h. For the same compound, the Vd [16] was 4.4 L/kg, the IC50 [17] was 4.1 nM and the solubility [18] was less than 0.1 µg/mL. It also gave an AUC [19] of 1.6 µM·h, an IC50 [20] of 17.1 nM and a bioavailability [21] of 17%. The IC50 [22] was 4 nM, the IC50 [23] was 0.2 nM and the bioavailability [24] was 58%. The clearance [25] was 8.9 mL/min/kg, the IC50 [26] was 6.8 nM and the half-life [27] was 11.8 h. For the same compound, the bioavailability [28] was 3%, the IC95 [29] was 10.3 nM and the IC50 [30] was 6 nM. The IC50 [31] was 1.8 nM, the IC50 [32] was 34.1 nM and the IC50 [33] was 1.1 nM. It also gave a clearance [34] of 28 mL/min/kg, a solubility [35] of 0.1 µg/mL (≈ 0.243 µM) and a clearance [36] of 19 mL/min/kg. It also gave an AUC [37] of 9.5 µM·h.
Work on N#Cc1cc(Cl)cc(Oc2cc(OCc3n[nH]c4cccnc34)ccc2Cl)c1 yielded an IC50 [1] of 3.6 nM, an IC95 [2] of 922 nM and an IC95 [9] of 2770 nM. For the same compound, the IC50 [10] was 40 nM, the IC50 [23] was 740 nM and the IC95 [29] was 307 nM.
With N#Cc1cc(Cl)cc(Oc2cc(OCc3n[nH]c4cnccc34)ccc2Cl)c1 the IC50 [1] was 0.8 nM, the IC95 [2] was 34 nM and the IC95 [6] was 31 nM. It also gave an IC95 [9] of 34.2 nM, an IC50 [10] of 1.3 nM and an IC50 [23] of 3.9 nM. For the same compound, the IC95 [29] was 10.8 nM.
Compound O=C1Nc2ccc(Cl)cc2[C@@](C#CC2CC2)(C(F)(F)F)O1 [EFAVIRENZ] has an IC95 [2] of 42 nM, an IC95 [6] of 87 nM and an IC95 [9] of 245 nM. For the same compound, the IC95 [29] was 4.6 nM.
